Screening results as filed in PubChem BioAssay.
Env fusion inh – inhibitors of HIV-1 Env-driven cell-cell fusion, primary screen, HeLa-JRFL effector, CEM21 target cells, luciferase; inhibition, % at 12.3 µM; 360,000 tested, 1.1% active; AID 651610, 2012;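 active means mean replicate inhibition score of at least 50 and every replicate individually at or above 50; inconclusive means only one of the two criteria met; inactive means mean below 50 and not all replicates reaching 50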;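 further: 0% = plate neutral controls and 100% = maraviroc near 300 nM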
PglD inh – C. jejuni PglD acetyltransferase inhibitors, primary screen, biochemical, DTNB colorimetric, single point. UDP-N-acetylbacillosamine N-acetyltransferase PglD (Campylobacter jejuni). purified PglD enzyme, DTNB colorimetric CoA detection. inhibition, % at 12.5 µM. 360,000 tested, 0.098% active. AID 602405, 2012; in the data active means inhibition above about 16%, passing the limit was not always enough; inconclusive means no clear call, values can overlap the other calls
DENV2 CPE rescue – inhibitors of DENV2 cytopathic effect, primary screen, cell-based, plate reader, single concentration; 350,000 tested, 1.7% active; AID 651640, 2012; CPE inhibition, % at 9.99 µM; DENV2-infected cells, cytopathic effect rescue; in the data active means CPE inhibition above about 20%, passing the limit was not always enough; inconclusive means no clear call, values can overlap the other calls; tested in BHK-21 cells;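 further: 0% = median of neutral control wells and 100% = median of positive control wells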
Ecoli rRNA inh – reduced GFP signal of wild-type E. coli, primary screen, bacterial rRNA inhibitor project, GFP/RFP fluorescence, OD600, single point; E. coli WT GFP vs humanized-ribosome RFP mutants, 24 h; hits give low values; DMSO median 0, no signal -100; GFP signal change (wild-type ribosome), % (concentration not given with the values); AID 720706, 2013; 350,000 tested, 1.6% active;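 active means significant combined selectivity score with lowered wild-type GFP, culture density cut under 30%, mutant RFP and density less affected; inactive means any of these conditions unmet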
FN deposit inh – inhibitors of fibronectin matrix deposition, primary screen, AH1F cells, Alexa488-fibronectin fluorescence, plate reader | AH1F fibroblasts, overnight | inhibition, % at 12.6 µM | AID 743247, 2014 | 350,000 tested, 0.086% active;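 active means mean inhibition across replicates of 30% or more, regardless of how many single replicates reach that level; inconclusive means mean under 30% yet at least half of replicates reach 30%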;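 further: positive control wells lacked labelled fibronectin entirely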
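Measured by – fluorescence 485/525 nm · System – AH1F fibroblast monolayer, labelled fibronectin deposition · Amount – 10000 cells per well · Buffer or medium – serum-reduced DMEM (2% serum) · Doses – single dose, pinned · Also added – fluorescent fibronectin at 24 nM final · Schedule – 1 h cell attachment, overnight exposure to compound and label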
PGC1a acetyl inh – inhibitors of PGC1a acetylation signal, primary screen, cell-based, U2OS, AlphaScreen, inhibitor mode | AlphaScreen anti-acetyl-lysine; with virally co-expressed GCN5 acetyltransferase | inhibition, % at 15.6 µM | 350,000 tested, 0.17% active;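 active means every replicate shows inhibition of at least 40%; inconclusive means mean inhibition at least 40% but some replicate below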;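 further: 0% = neutral control wells and 100% = positive control wells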
Starred values were filed as active, the others as inactive; ? = inconclusive; . = no result shown; ! = a repeat was not active; [ ] = dose if it differs, or a comment. A selection: hits, their analogues and other compounds. The true share with any hit is near 3.5%.

SMILES	Env fusion inh	PglD inh	DENV2 CPE rescue	Ecoli rRNA inh	FN deposit inh	PGC1a acetyl inh
Cc1noc(C)c1S(=O)(=O)N(C)C[C@H]1OCCCC[C@H](C)Oc2ccc(NC(=O)Nc3ccc4c(c3)OCO4)cc2C(=O)N([C@H](C)CO)C[C@@H]1C	57*[16.7 µM]	3	-5	-1	.	-12
CS(=O)(=O)N1[C@@H]2CNC[C@H]1C2c1ccc(-c2ccccc2)cc1 (stereo partly drawn)	.	.	80*	7	-9	14
CO[C@H]1CN(C)C(=O)c2ccc(NC(=O)c3cc(C)on3)cc2OC[C@H](C)N(C(=O)C2CC2)C[C@H]1C	.	1	-2	1	12	.
COCCNC(=O)C[C@H]1CC[C@H]2[C@@H](COc3ccc(NC(=O)c4ccno4)cc3C(=O)N2C)O1	.	0	2	-1	7	-4
CCOC(=O)N1CCC(N2Cc3cccc(C(=O)Nc4ccccc4OC)c3C2=O)CC1	6	-1	-5	-21*	7	-6
COC(=O)C[C@@H]1C[C@H]2c3cc(NS(C)(=O)=O)ccc3O[C@H]2[C@@H](CO)O1	-1[16.7 µM]	-4	0	1	.	-3
Cc1ccc(-c2nc3cc(C)c(Br)c(C)n3c2Cc2ccccc2)cc1	.	-5	?	.	-1	8
C[C@@H]1CN([C@@H](C)CO)C(=O)c2cc(NC(=O)C3CCCCC3)ccc2O[C@@H](C)CCCCO[C@@H]1CN(C)CC1CCCCC1	8[16.7 µM]	-4	-6	-12	.	13
CC(C)CC#Cc1ccc2c(c1)O[C@@H](CN(C)C)[C@H](C)CN([C@@H](C)CO)S2(=O)=O	32[16.7 µM]	-2	-1	-1	-6	-68
COc1cc(C(=O)O/N=C2/C=C(C)C(=O)C=C2C)cc(OC)c1OC	11	.	3	7	-2	.
C[C@@H]1CN([C@H](C)CO)C(=O)c2cc(C#Cc3ccccc3)cnc2O[C@H]1CN(C)C(=O)CCN1CCCCC1	-7[16.7 µM]	4	26*	5	.	4
CCCC(=O)N1CCCC(c2cc(C(=O)Nc3ccccc3)no2)C1 (stereo not drawn)	-3	5	8	8	1	-6
COc1cccc2c1C(=O)c1c(O)c3c(c(O)c1C2=O)C[C@@](O)(C(=O)CO)C[C@@H]3OC1CC(N)C(O)C(C)O1 (stereo partly drawn)	-201	.	-1	8	-1	-7
CCC(=O)Nc1ccc2c(c1)OC[C@@H](C)NC[C@@H](C)[C@@H](OC)CN(C)C2=O	3[16.7 µM]	2	0	1	-2	.
O=C1C=C(Nc2ccc(O)cc2)CC(c2ccco2)C1 (stereo not drawn)	-223	-2	.	.	-1	12
Cc1ccccc1-c1cc(C(=O)NCc2cccc(C(F)(F)F)c2)nn1CC1CC(c2cccc([N+](=O)[O-])c2)=NO1 (stereo not drawn)	46	2	49*	7	-2	-24
Cc1ccc(C2C(C(=O)c3cccs3)=C(O)C(=O)N2c2cccc(C)n2)cc1 (stereo not drawn)	4	.	8	-15*	7	.
Cc1ccccc1-n1c(SCC(=O)NC2CCS(=O)(=O)C2)nc2ccccc2c1=O (stereo not drawn)	3	4	4	0	-3	9
COc1cc2c(cc1OC)CN(CCC(C)c1ccc(Cl)cc1)CC2 (stereo not drawn)	33	11	-5	-33*	-2	10
CC1CCC(C(C)C)C(OC(=O)Cn2c(-c3ccc(Br)cc3)[n+](C)c3ccccc32)C1 (stereo not drawn)	58*!	-3	0	-59	21	-45
CCn1c(=O)n(CC)c2cc(N3CCCC3)c(NC(=O)c3ccc(C)cc3)cc21	-2	3	36*	-6	2	-10
COc1ccc2c3c([nH]c2c1)[C@@H](CO)N(C(=O)CN(C)C)CC31CN(Cc2ccccc2Cl)C1	.	.	.	-25	.	.
O=C(Oc1c(CN2CCOCC2)cc(Cl)c2cccnc12)c1ccccc1Br	6	2	41*	-35	7	17
Cc1ccccc1-c1cc(C(=O)O)nn1CC1CC(c2cccc([N+](=O)[O-])c2)=NO1 (stereo not drawn)	15	6	126*	-8	-32	.
COc1cccc(NC(=O)CCCN2C(=O)C3CC=CCC3C2=O)c1 (stereo not drawn)	2	-2	-1	10	3	.
SMILES	Env fusion inh	PglD inh	DENV2 CPE rescue	Ecoli rRNA inh	FN deposit inh	PGC1a acetyl inh
CCN(C[C@@H]1N[C@@H](CO)[C@@H]1c1ccccc1)C(=O)c1ccncc1	.	13	22*	0	-19	2
C[C@@H]1CCCCO[C@H](CN(C)S(=O)(=O)c2ccc(Cl)cc2)[C@@H](C)CN([C@H](C)CO)C(=O)c2cc(NS(C)(=O)=O)ccc2O1	3[16.7 µM]	-2	-4	-5	.	3
C[C@H]1CN([C@@H](C)CO)C(=O)Cc2cc(NC(=O)Nc3ccc(F)cc3)ccc2O[C@H]1CN(C)Cc1ccc(-c2ccccc2)cc1	-2[16.7 µM]	5	50*	0	7	-5
C[C@@H]1CCCCO[C@@H](CN(C)Cc2ccc(C(F)(F)F)cc2)[C@H](C)CN([C@@H](C)CO)C(=O)c2cc(NC(=O)Nc3ccc(C(F)(F)F)cc3)ccc2O1	59*[16.7 µM]	-3	-16	-3	-2	3
COC(=O)[C@@]1(Cc2ccccc2)[C@H]2C(=O)N(Cc3ccccc3)C(=O)[C@H]2[C@H]2CN=C(SCc3ccc(C#N)cc3)N21	69*	-12	-8	-26	-6	1
O=C(C1CCCCC1)N1CC2(C1)[C@H](c1ccccc1)[C@@H](CO)N2CC1CCCC1	.	.	13	-5	-7	.
O=C(c1sccc1-c1ccccc1)N1CCN(S(=O)(=O)c2ccccc2F)CC1	66*	-1	-7	0	6	.
O=[N+]([O-])c1ccc(N2CCN(S(=O)(=O)c3ccccc3[N+](=O)[O-])CC2)cc1N1CCc2ccccc2C1	7	2	112*	1	5	2
CC(C)CC#Cc1ccc([C@@H]2[C@H]3CN(C(=O)c4cnccn4)CC(=O)N3[C@H]2CO)cc1	.	.	?	1	.	-7
COc1ccc(S(=O)(=O)Nc2ccc3c(c2)C(=O)N([C@H](C)CO)C[C@H](C)[C@@H](CN(C)C(=O)Nc2ccccc2)OCCCC[C@@H](C)O3)cc1	-13[16.7 µM]	-1	?	1	-18	4
O=C(O)c1cc(S(=O)(=O)N2CCN(C(c3ccccc3)c3ccccc3)CC2)ccc1Cl	18	2	2	-16*	-30	6
COc1ccccc1-c1ccc2n(c1=O)C[C@H]1[C@H](CO)[C@@H](C(=O)NCc3ccccc3Cl)N[C@@H]21	9[16.7 µM]	9	13	-5	3	.
CC1CCCN(c2nc(NCc3ccco3)nc(N)c2[N+](=O)[O-])C1 (stereo not drawn)	13	.	3	-30	2	.
COCC#Cc1ccc([C@H]2[C@H](CO)N3CCCCN(S(=O)(=O)c4cccc(OC)c4)C[C@@H]23)cc1	.	-1	5	-6	.	-8
